Measured values from ChEMBL document CHEMBL1131634, “Axially chiral N-benzyl-N,7-dimethyl-5-phenyl-1, 7-naphthyridine-6-carboxamide derivatives as tachykinin NK1 receptor antagonists: determination of the absolute stereochemical requirements” (J Med Chem, 1998).

What was measured:
Cavia porcellus [1] = assay: In vivo inhibition of capsaicin-induced plasma extravasation in guinea pig trachea on peroral administration; assay type: functional; conditions: po
Summary of the method: (§1)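 Guinea pigs received compound iv or po before capsaicin challenge, and tracheal plasma extravasation was measured. ID50 was derived from 5–8 animals per dose and reported with 95% confidence limits.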

Cavia porcellus [2] = assay: In vivo inhibition of capsaicin-induced plasma extravasation in guinea pig trachea on intravenous administration.; assay type: functional; summary of the method: as §1
Substance-P receptor = Substance-P receptor (Homo sapiens, UniProt P25103); assay: Binding affinity at Tachykinin receptor 1 by measuring its ability to inhibit [125I]BH-SP binding in human IM-9 cells (Lymphoblast cells).; assay type: cell-based
Cavia porcellus [3] = assay: In vivo inhibition (percentage) of capsaicin-induced plasma extravasation in guinea pig trachea on intravenous administration at 1.0 mg/kg; assay type: functional
Summary of the method: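 Guinea pigs were given a single iv dose of 1.0 mg/kg. Capsaicin-induced tracheal plasma extravasation was then measured, with percent inhibition reported (n = 5 or 6).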

Sequence of Substance-P receptor (P25103 whole entry): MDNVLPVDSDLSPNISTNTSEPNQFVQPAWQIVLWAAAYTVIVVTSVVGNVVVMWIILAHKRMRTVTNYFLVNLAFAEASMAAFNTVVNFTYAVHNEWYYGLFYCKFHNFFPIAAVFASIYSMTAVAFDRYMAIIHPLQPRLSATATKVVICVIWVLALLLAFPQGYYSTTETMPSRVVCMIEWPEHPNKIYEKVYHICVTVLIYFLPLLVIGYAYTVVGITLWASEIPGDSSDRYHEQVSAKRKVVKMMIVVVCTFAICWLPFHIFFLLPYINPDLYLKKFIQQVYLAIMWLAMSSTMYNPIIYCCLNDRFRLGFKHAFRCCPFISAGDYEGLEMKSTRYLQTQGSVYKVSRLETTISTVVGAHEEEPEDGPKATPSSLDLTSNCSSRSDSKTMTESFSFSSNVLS

Compound | ED50 (Cavia porcellus [1]) [mg/kg] | ED50 (Cavia porcellus [2]) [mg/kg] | IC50 (Substance-P receptor) [nM] | inhibition in vivo at 1 mg/kg (Cavia porcellus [3]) [%]
Cc1ccc(-c2c(C(=O)N(C)Cc3cc(C(F)(F)F)cc(C(F)(F)F)c3)n(C)c(=O)c3ncccc23)cc1 [7-METHYL-8-OXO-5-P-TOLYL-7,8-DIHYDRO-[1,7]NAPHTHYRIDINE-6-CARBOXYLIC ACID (3,5-BIS-TRIFLUOROMETHYL-BENZYL)-METHYL-AMIDE (STRUCTURAL MIX)] | 0.11 | – | – | –
Cc1ccc(-c2c(C(=O)N(C)[C@H](C)c3cc(C(F)(F)F)cc(C(F)(F)F)c3)n(C)c(=O)c3ncccc23)cc1 (stereo in doubt; 3b-A) [7-METHYL-8-OXO-5-P-TOLYL-7,8-DIHYDRO-[1,7]NAPHTHYRIDINE-6-CARBOXYLIC ACID (S)-[(R)-1-(3,5-BIS-TRIFLUOROMETHYL-PHENYL)-ETHYL]-METHYL-AMIDE (ENANTIOMERIC MIX)] | – | 0.412 | 19 | –
Cc1ccc(-c2c(C(=O)N(C)[C@@H](C)c3cc(C(F)(F)F)cc(C(F)(F)F)c3)n(C)c(=O)c3ncccc23)cc1 (stereo in doubt; 3a-A) [7-METHYL-8-OXO-5-P-TOLYL-7,8-DIHYDRO-[1,7]NAPHTHYRIDINE-6-CARBOXYLIC ACID (S)-[(S)-1-(3,5-BIS-TRIFLUOROMETHYL-PHENYL)-ETHYL]-METHYL-AMIDE (ENANTIOMERIC MIX)] | 0.0677 | 0.0093 | 0.8 | –
Cc1ccc(-c2c(C(=O)N(C)[C@H](C)c3ccccc3)n(C)c(=O)c3ncccc23)cc1 | – | – | 130 | –
Cc1ccc(-c2c(C(=O)N(C)[C@H](C)c3cc(C(F)(F)F)cc(C(F)(F)F)c3)n(C)c(=O)c3ncccc23)cc1 (stereo in doubt; 3b-B) [7-METHYL-8-OXO-5-P-TOLYL-7,8-DIHYDRO-[1,7]NAPHTHYRIDINE-6-CARBOXYLIC ACID (S)-[(R)-1-(3,5-BIS-TRIFLUOROMETHYL-PHENYL)-ETHYL]-METHYL-AMIDE (ENANTIOMERIC MIX)] | – | – | 620 | 6.9
Cc1ccc(-c2c(C(=O)N(C)[C@@H](C)c3cc(C(F)(F)F)cc(C(F)(F)F)c3)n(C)c(=O)c3ncccc23)cc1 (stereo in doubt; 3a-B) [7-METHYL-8-OXO-5-P-TOLYL-7,8-DIHYDRO-[1,7]NAPHTHYRIDINE-6-CARBOXYLIC ACID (S)-[(S)-1-(3,5-BIS-TRIFLUOROMETHYL-PHENYL)-ETHYL]-METHYL-AMIDE (ENANTIOMERIC MIX)] | – | – | 44 | 61.8
